Only some compounds are listed: those with a hit (about 2.2% of all), similar ones and a draw of the others.
CD11b adhes inh = inhibitors of CD11b/CD18 adhesion to fibrinogen, primary screen, K562 cells, luminescence; Integrin beta-2 (Homo sapiens) + Integrin alpha-M (Homo sapiens), P05107+P11215; ATPlite luminescence; Mn2+ added to activate the integrin; inhibition, % at 10 µM; actives 0.54% (n = 93,000); AID 1497, 2009;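 active means primary inhibition of 50% or more at 10 µM, then 40% or more on retest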
RORA act = activators of orphan receptor RORA, primary screen, cell-based, luminescence. activation, % at 10 µM. actives 1.5% (n = 65,000). Nuclear receptor ROR-alpha (Homo sapiens), P35398. CHO-K1 Gal4-RORA LBD luciferase reporter; percent increase over mock-subtracted basal signal;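 active means activation above the mean of all tested compounds plus 3 SD, cut at about 49% in these data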;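 further: 0% = DMSO-treated RORA cells and 100% = added signal equal to DMSO minus mock-transfected cells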
Target sequence (P35398 whole entry, looked up, the tested form may be a part): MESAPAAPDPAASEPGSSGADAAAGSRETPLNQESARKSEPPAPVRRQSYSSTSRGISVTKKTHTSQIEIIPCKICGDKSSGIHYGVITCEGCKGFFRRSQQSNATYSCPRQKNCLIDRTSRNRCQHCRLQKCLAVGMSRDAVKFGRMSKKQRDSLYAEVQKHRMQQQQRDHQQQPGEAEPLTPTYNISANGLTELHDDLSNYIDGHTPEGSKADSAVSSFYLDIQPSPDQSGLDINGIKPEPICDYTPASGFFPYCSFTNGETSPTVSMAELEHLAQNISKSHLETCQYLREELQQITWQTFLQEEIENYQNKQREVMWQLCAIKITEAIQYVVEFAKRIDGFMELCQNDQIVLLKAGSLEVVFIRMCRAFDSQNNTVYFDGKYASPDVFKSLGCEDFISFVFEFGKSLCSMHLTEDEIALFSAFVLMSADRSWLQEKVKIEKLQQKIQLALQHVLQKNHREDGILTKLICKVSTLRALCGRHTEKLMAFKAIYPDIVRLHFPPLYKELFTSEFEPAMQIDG
Candida biofilm = clotrimazole potentiators killing Candida biofilms, primary screen, with clotrimazole, Alamar Blue; inhibition, % at 6 µM; actives 0.14% (n = 85,000); AID 834, 2007; C. albicans biofilm + clotrimazole;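 active means inhibition above 20%; inactive means inhibition below 20%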;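 further: preformed 24 hr biofilms exposed to compound for 48 hr; 0% = biofilm without compound and 100% = blank killed by clotrimazole plus chlorhexidine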
SF-1 act = activators of human SF-1, primary screen, cell-based, CHO-K1, Gal4-SF-1 LBD, luciferase luminescence. CHO-K1 Gal4-SF-1 LBD luciferase reporter; % increase over DMSO SF-1-specific signal. actives 1.9% (n = 65,000). activation, % at 10 µM. AID 522, 2006;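 active means activation above the mean activation of all tested compounds plus 3 SD, cut at about 50% in these data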
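Material: Transient Gal4-SF-1 LBD reporter, CHO-K1 | Input: 4,000 cells/well | Dosing: One dose, 10 µM compound, 1% DMSO | Incubation: 20 h compound treatment, 37 °C | Detection: SteadyLite luciferase luminescence | Evaluation: Percent activation relative to DMSO median and mock-transfected background | Benchmarks: DMSO-treated SF-1-transfected cells as negative, DMSO-treated mock-transfected cells lacking SF-1 as background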
CD11b adhes enh = enhancers of CD11b/CD18 adhesion to fibrinogen, primary screen, K562 cells, luminescence | Integrin beta-2 (Homo sapiens) + Integrin alpha-M (Homo sapiens), P05107+P11215 | ATPlite luminescence | activation, % at 10 µM | actives 0.07% (n = 93,000) | AID 1499, 2009;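 active means 10 µM primary screen giving 50% or more activity, confirmed by 40% or more on retest at that dose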
MT1-MMP txn act = MT1-MMP promoter reporter activation – cell-based, luciferase luminescence, primary screen; HT1080 MT1-MMP promoter luciferase reporter, overnight; active compounds read high; activation factor at 10 µM; actives 0.16% (n = 86,000);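 active means activation factor of at least 2 for MT1-MMP transcription at 10 µM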
Active calls of the source: *; . = not tested or not shown.

SMILES	CD11b adhes inh	RORA act	Candida biofilm	SF-1 act	CD11b adhes enh	MT1-MMP txn act
N#CC(=C1CCCC1)c1nc(-c2ccccc2)cs1	.	.	7	.	.	1.5
COc1cccc(C2=N/C(=C\N(C)C)C(=O)O2)c1	-1	71*	3	26	0	1.4
CC(C)C(C)(C#N)NC(=O)CSc1nnc(C(F)(F)F)n1C (stereo not given)	-9	.	-2	.	-1	1.2
COc1cc(NC(=O)C(C)C)ccc1NC(=O)c1ccco1	6	44	4	54*	0	1.1
COCCn1c(C(=O)N(C)C)cc2c1C[C@H]1CN(C(=O)c3ccccc3)[C@@](Cc3ccc(OC)cc3)(C(=O)OC)[C@@H]21	.	.	.	.	.	1.2
CC1CCN(Cc2nc(-c3ccccc3)no2)CC1	.	19	-2	51*	.	1.5
CCCCCOC(=O)c1[nH]c2c(c1C)C(=O)C(C(=O)OC)C(C)C2 (stereo not given)	-30	31	6	38	2	.
O=C(COc1ccc(Br)cc1Br)NC(=S)N1CCCc2ccccc21	60*	.	.	.	-6	.
CCC/C=N/NC(=O)c1[nH]c2c([N+](=O)[O-])cccc2c1C	-6	.	.	.	7	.
COC(=O)c1ccc(C(NC(=O)OCc2ccccc2)/C(F)=C/[C@@H](C)C(=O)NC2CCCCC2)cc1 (stereo not given in full)	.	.	.	.	.	1.1
CCOC(=O)C1=C(O)/C(=C\c2ccc(CNC(=O)C(=O)Nc3ccc(C)c(C)c3)o2)N=C1C	0	.	69*	.	22	1
Cc1ccc(C2/C(=C(/O)c3cnn(-c4ccccc4)c3C)C(=O)C(=O)N2CCN2CCOCC2)o1 (stereo not given)	5	22	3	54*	6	1.2
COc1cc(C)c(NC(=S)Nc2ccc(Cl)c(Cl)c2)cc1OC	104	.	.	.	-10	.
Cc1ccc(C2/C(=C(\O)c3cnn(-c4ccccc4)c3C)C(=O)C(=O)N2CCN(C)C)o1 (stereo not given)	.	9	-2	53*	.	1.8
Cc1ccc(NC(=O)C(OC(=O)c2ccc(C=O)cc2)c2ccccc2)cc1Cl (stereo not given)	61	.	.	.	5	.
COc1cc2nc3c(c([Si](C)(C)C(C)(C)C)c2cc1OC)Cn1c-3cccc1=O	.	.	.	.	.	1.1
CCn1c(COc2ccccc2Cl)nnc1SCC(=O)Nc1ncccc1C	-10	.	.	.	1	.
COc1ccc(-c2cn(-c3ccc(OC)cc3)c3[n+]2-c2ccccc2CC3)cc1	84*	.	.	.	-3	.
CC(=Nc1ccc(C)cc1)c1sc2ccccc2c1O	19	.	0	.	1	1.9
Clc1ccccc1OCc1nc(-c2ccncc2)no1	-6	54*	3	92*	4	1.5
Cc1ccccc1OCCCn1c(=O)sc2ccccc21	-1	.	3	.	-2	1.6
O=C(Nc1ccc(Cl)cn1)c1cccc(F)c1	-8	105*	0	95*	0	0.9
Cc1ccc(-c2nnc(-c3ccc(Br)cc3)o2)o1	-5	25	6	75*	-2	1.3
CCCCOCCCNc1ncnc2c1[nH]c1ccccc12	100*	.	6	.	-6	1.2
COc1ccccc1NS(=O)(=O)c1ccc(NC(=O)CCNC(=O)c2ccco2)cc1	-2	-4	5	3	68*	1.3
SMILES	CD11b adhes inh	RORA act	Candida biofilm	SF-1 act	CD11b adhes enh	MT1-MMP txn act
N=C(N)N1CCc2ccccc2C1	.	.	9	.	.	1.1
c1csc(-c2ccc3ccccc3n2)c1	6	26	8	79*	2	1.7
CCC1=C2CC[C@H]3C(=O)N(CC)C(=O)[C@H]3[C@H]2[C@@]2(Cc3ccccc3)C(=NCC3CC3)OC(=O)N2C1=O	.	.	.	.	.	1.1
CCC(C)NC(=O)COc1ccccc1[N+](=O)[O-] (stereo not given)	9	.	.	.	-3	.
CCCCNC(=O)CSc1nnc(NC(C)=O)s1	-6	-25	0	-10	-4	1.1
CC1(C)CC(=O)CC(=O)/C1=N\Nc1c(Cl)cc(Cl)cc1Cl	-4	.	.	.	4	.
CC(=O)c1c(C)[nH]c(C(=O)N2CCc3ccccc3C2)c1C	.	9	7	8	.	1.1
Cc1cccc(NC(=O)c2cnc3n(c2=O)CCS3)c1	.	76*	0	24	.	1.6
Cc1ccc(/C=c2/sc3n(c2=O)CCCN=3)o1	.	.	.	.	.	1.7
COC(=O)c1ccc(C(NC(=O)OCc2ccccc2)/C(C)=C/[C@@H](C)C(=O)NCc2nn(-c3ccccc3)nc2C)cc1 (stereo not given in full)	.	.	.	.	.	1.1
CCN(CC)CCCNC(CC(=O)O)C(=O)O (stereo not given)	.	0	3	-19	.	1.2
CCC(C)NC(=O)c1cc(Sc2nnc(C)s2)nc2ccccc12 (stereo not given)	-4	.	.	.	2	.
O=[N+]([O-])c1cc(Br)c(O)c(/C=N/Nc2nnnn2-c2cccc3ccccc23)c1	88*	.	.	.	-8	.
COCC(=O)Nc1ccccc1C(=O)Nc1ccc(OC)cc1	6	19	5	59*	0	1.2
Cc1ccccc1Cn1c(=O)n(CC2CCC(C(=O)NCCc3ccccc3)CC2)c(=O)c2ccccc21 (stereo not given)	-1	.	.	.	78	.
O=C(Nc1nnc(Cc2ccccc2)s1)c1ccco1	-2	.	3	.	0	1.6
N#Cc1c(/N=C/c2cc(Br)cs2)sc2c1CCC2	.	.	2	.	.	2.2*
C=CCNc1ncnc2c1[nH]c1ccc(Cl)cc12	87*	.	0	.	-5	1.5
COc1ccc(NC(=O)Nc2ccc(N(C)C)cc2)cc1	-15	58*	7	29	-9	1.2
COc1cccc(-c2csc(NC(=O)C3CC3)n2)c1	-16	74*	8	60*	-1	1.6
FC(F)(F)c1ccc(N=Cc2sc(N3CCOCC3)nc2-c2ccccc2)cc1	5	.	.	.	16	.
COc1ccc(C(C)(C)C)cc1NC(=S)NCCN1CCOCC1	3	.	.	.	2	.
CC(C)(C)c1csc(NC(=O)c2ccc3nccnc3c2)n1	-10	.	8	.	-1	2*
CC1(C)Cc2c(c(N3CCOCC3)nc3sc4c(NCc5ccccc5)nnnc4c23)CS1	0	.	6	.	-4	0.9

Source: PubChem BioAssay
